MIC and ED50 data for six compounds are collected here from ChEMBL document CHEMBL1132437, “Synthesis and antimicrobial activity of 4H-4-oxoquinolizine derivatives: consequences of structural modification at the C-8 position” (1999).

Holding throughout (assay type): functional
Experiment [1] deals with Burkholderia cepacia. As to the kind of experiment: In vitro antibacterial activity against gram negative Pseudomonas cepacia 2961. In short, it runs like this: (§1)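 Agar dilution MIC determination following the National Committee for Clinical Laboratory Standards recommendations.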
For experiment [2], the system named is Pseudomonas aeruginosa. As to the kind of experiment: In vitro antibacterial activity against gram negative P. aeruginosa DPHP 5263. In outline: as §1
In experiment [3] the test system is Enterococcus faecium. As to the kind of experiment: In vitro antibacterial activity against gram-positive Enterococcus faecium ATCC 8043. In outline:
as §1

In experiment [4] the test system is Escherichia coli. As to the kind of experiment: In vitro antibacterial activity against gram negative Escherichia coli KNK 437. In outline: as §1
For experiment [5], the system named is Staphylococcus aureus. As to the kind of experiment: In vitro antibacterial activity against gram-positive Staphylococcus aureus NCTC 10649M. In short, it runs like this: as §1
Experiment [6] concerns Streptococcus pyogenes. As to the kind of experiment: In vitro antibacterial activity against Streptococcus pyogenes 930 an erythromycin-resistant. In outline:
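MIC by agar dilution following National Committee for Clinical Laboratory Standards recommendations. P. cepacia 2961 is a ciprofloxacin-resistant strain; S. pyogenes 930 is erythromycin-resistant.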

Experiment [7] relates to Pseudomonas aeruginosa. As to the kind of experiment: In vitro antibacterial activity against Gram-negative Pseudomonas aeruginosa 5007. In short, it runs like this:
as §1

For experiment [8], the system named is Staphylococcus aureus. As to the kind of experiment: In vitro antibacterial activity against gram-positive Staphylococcus aureus 1775. In outline:
as §1

Experiment [9] deals with Streptococcus pneumoniae. As to the kind of experiment: In vivo efficacy against Streptococcus pneumoniae ATCC 6303 in mouse protection test after s.c. administration. Particulars: Streptococcus pneumoniae, sc; read-out: ED50. In outline:
(§2)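 Mouse protection model: mice infected intravenously with 100-fold LD50 of the organism. Compound given by subcutaneous injection or oral gavage at 1 and 5 h after infection, over a dose range. Deaths tracked for 7 days post-inoculation. ED50 is the dose giving 50% survival of treated mice over the trial.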

Experiment [10] has as its system Mus musculus. As to the kind of experiment: (§3) In vivo efficacy against Pseudomonas aeruginosa 5007 in mouse protection test after subcutaneous administration. Particulars: sc. In outline:
as §2

Experiment [11] deals with Streptococcus pyogenes. As to the kind of experiment: In vitro antibacterial activity against gram positive Streptococcus pyogenes 930. In short, it runs like this: as §1
Experiment [12] deals with Escherichia coli. As to the kind of experiment: In vivo efficacy against Escherichia coli JUHL in mouse protection test after subcutaneous administration. Particulars: Escherichia coli, sc; read-out: ED50. In outline:
as §2

Experiment [13] concerns Staphylococcus aureus. As to the kind of experiment: In vivo efficacy against Staphylococcus aureus NCTC 10649M in mouse. To be noted: Staphylococcus aureus; read-out: ED50. In short, it runs like this:
as §2

Experiment [14] relates to Mus musculus. As to the kind of experiment: In vivo efficacy against Staphylococcus aureus NCTC 10649M in mouse protection test after administration by oral gavage.
In experiment [15] the test system is Pseudomonas aeruginosa. The experiment is described as §3. Particulars: Pseudomonas aeruginosa, sc; read-out: ED50. In short, it runs like this: as §2
In experiment [16] the test system is Mus musculus. As to the kind of experiment: In vivo efficacy against Streptococcus pneumoniae ATCC 6303 in mouse protection test after administration by oral gavage. In short, it runs like this:
as §2

The test system of experiment [17] is Pseudomonas aeruginosa. As to the kind of experiment: (§4) In vivo efficacy against Pseudomonas aeruginosa 5007 in mouse protection test after administration by oral gavage. To be noted: Pseudomonas aeruginosa, po; read-out: ED50. In outline:
as §2

Experiment [18] relates to Escherichia coli. As to the kind of experiment: In vivo efficacy against Escherichia coli JUHL in mouse protection test after p.o. administration. To be noted: Escherichia coli, po; read-out: ED50. In short, it runs like this:
as §2

In experiment [19] the test system is Pseudomonas aeruginosa. As to the kind of experiment: Not Plasmodium species.
Experiment [20] relates to Mus musculus. As to the kind of experiment: In vivo efficacy against Streptococcus pneumoniae ATCC 6303 in mouse protection test after subcutaneous administration. To be noted: sc. In outline:
as §2

Experiment [21] has as its system Mus musculus. As to the kind of experiment: In vivo efficacy against Escherichia coli JUHL in mouse protection test after administration by oral gavage. In short, it runs like this: as §2
The test system of experiment [22] is Mus musculus. Described as §4. In short, it runs like this:
as §2

The subject of experiment [23] is Staphylococcus aureus. As to the kind of experiment: In vivo efficacy against Staphylococcus aureus NCTC 10649M in mouse protection test after p.o. administration. To be noted: Staphylococcus aureus, po; read-out: ED50. In outline:
as §2

For experiment [24], the system named is Mus musculus. As to the kind of experiment: In vivo efficacy against Streptococcus pneumoniae ATCC 6303 in mouse protection test after administration by oral gavage. In outline:
as §2

Experiment [25] deals with Mus musculus. As to the kind of experiment: In vivo efficacy against Pseudomonas aeruginosa 5007 in mouse protection test […]. In outline:
as §2

[26] abbreviates: Burkholderia cepacia, read-out: MIC.
Where [27] appears, read: Pseudomonas aeruginosa, DPHP 5263, read-out: MIC.
Setting [28] is: Enterococcus faecium, ATCC 8043, read-out: MIC.
[29] abbreviates: Escherichia coli, read-out: MIC.
The mark [30] stands for this setting: Staphylococcus aureus, NCTC 10649, read-out: MIC.
The mark [31] stands for this setting: Pseudomonas aeruginosa, read-out: MIC.
The mark [32] stands for this setting: Staphylococcus aureus, read-out: MIC.
Where [33] appears, read: Streptococcus pyogenes, read-out: MIC.

SMILES strings stand for the structures. In brackets after ≈: the same amount, converted by molar mass. A value given as a limit tells only on which side of the number the result lay.

As to `Cc1c(N2C[C@@H](C)[C@H](N)C2)c(F)cn2c(=O)c(C(=O)O)cc(C3CC3)c12`, the MIC (in general, the smallest concentration in the dilution series that meets the test's criterion for growth inhibition) in experiment [1] (setting [26]) is 0.78 µg/mL (≈ 2.17 µM); in [2] (setting [27]), 1.56 µg/mL (≈ 4.34 µM); in experiment [3] (setting [28]), 0.05 µg/mL (≈ 0.139 µM); in [4] (setting [29]), 0.05 µg/mL (≈ 0.139 µM); in [5] (setting [30]) it was 0.02 µg/mL (≈ 0.0556 µM); in experiment [6], 0.05 µg/mL (≈ 0.139 µM). In addition, the MIC in experiment [7] (setting [31]) was 0.2 µg/mL (≈ 0.556 µM); in experiment [8] (setting [32]) it was 0.78 µg/mL (≈ 2.17 µM).
Regarding `Cc1c(N2CCC[C@H](NC3CC3)C2)c(F)cn2c(=O)c(C(=O)O)cc(C3CC3)c12`, the ED50 (as a rule, the midpoint of the dose-response relation) in experiment [9] is 4.3 mg/kg; in experiment [10], greater than 32 mg/kg; in experiment [12] it was greater than 5 mg/kg; in [13] it was 0.8 mg/kg. For the same compound, the minimal inhibitory concentration (MIC) in experiment [1] (setting [26]) was found to be 0.78 µg/mL (≈ 1.95 µM); in experiment [2] (setting [27]), 3.1 µg/mL (≈ 7.76 µM); in experiment [11] (setting [33]), 0.02 µg/mL (≈ 0.0501 µM); in experiment [3] (setting [28]), 0.1 µg/mL (≈ 0.25 µM); in experiment [4] (setting [29]), 0.05 µg/mL (≈ 0.125 µM); in [5] (setting [30]), 0.01 µg/mL (≈ 0.025 µM). In addition, the MIC in [7] (setting [31]) came to 0.2 µg/mL (≈ 0.501 µM); in experiment [8] (setting [32]) it was 0.39 µg/mL (≈ 0.976 µM).
`O=C(O)c1cn(C2CC2)c2cc(N3CCNCC3)c(F)cc2c1=O` [CIPROFLOXACIN]: the MIC in experiment [1] (setting [26]) was 6.2 µg/mL (≈ 18.7 µM); in experiment [3] (setting [28]), 0.39 µg/mL (≈ 1.18 µM); in experiment [5] (setting [30]), 0.39 µg/mL (≈ 1.18 µM); in experiment [8] (setting [32]), greater than 100 µg/mL; in experiment [19], 0.1 µg/mL (≈ 0.302 µM). Besides, the ED50 in [14] was 25 mg/kg; in [15], 2.4 mg/kg; in experiment [16], greater than 100 mg/kg; in experiment [17], 20 mg/kg; in experiment [12], 0.2 mg/kg; in experiment [13], 3.6 mg/kg. Moreover, the ED50 in experiment [18] was 1.3 mg/kg; in experiment [20] it was 37.4 mg/kg.
Turning to `CCN[C@H]1CCN(c2c(F)cn3c(=O)c(C(=O)O)cc(C4CC4)c3c2C)C1`, the ED50 in experiment [9] is 2.9 mg/kg; in [15], greater than 8 mg/kg; in experiment [21], 3 mg/kg; in [22] it was greater than 50 mg/kg; in experiment [23], 7.7 mg/kg; in [12], 0.6 mg/kg. For the same compound, the 50% effective dose (ED50) in experiment [24] came out at 7.9 mg/kg; in [13] it was 1 mg/kg. Also, the MIC came out at 3.1 µg/mL (≈ 8.3 µM) in [1] (setting [26]); 6.2 µg/mL (≈ 16.6 µM) in experiment [2] (setting [27]); 0.1 µg/mL (≈ 0.268 µM) in [11] (setting [33]); 0.1 µg/mL (≈ 0.268 µM) in experiment [3] (setting [28]); 0.2 µg/mL (≈ 0.536 µM) in experiment [4] (setting [29]); 0.05 µg/mL (≈ 0.134 µM) in experiment [5] (setting [30]). In addition, the MIC in [7] (setting [31]) worked out at 0.39 µg/mL (≈ 1.04 µM); in experiment [8] (setting [32]) it was 1.56 µg/mL (≈ 4.18 µM).
Turning to `CCCN[C@H]1CCN(c2c(F)cn3c(=O)c(C(=O)O)cc(C4CC4)c3c2C)C1`, the MIC was 3.1 µg/mL (≈ 8 µM) in experiment [1] (setting [26]); 12.5 µg/mL (≈ 32.3 µM) in experiment [2] (setting [27]); 0.2 µg/mL (≈ 0.516 µM) in experiment [11] (setting [33]); 0.39 µg/mL (≈ 1.01 µM) in experiment [3] (setting [28]); 0.2 µg/mL (≈ 0.516 µM) in [4] (setting [29]); 0.1 µg/mL (≈ 0.258 µM) in experiment [5] (setting [30]). For the same compound, the MIC in experiment [7] (setting [31]) and in experiment [8] (setting [32]) was 1.56 µg/mL (≈ 4.03 µM) each time. For the same compound, the ED50 in experiment [15] was greater than 8 mg/kg; in experiment [22], greater than 50 mg/kg; in experiment [23], 25.4 mg/kg; in experiment [12] it was 1.1 mg/kg; in experiment [13], 4.3 mg/kg; in experiment [18], greater than 10 mg/kg.
Consider `CN[C@@H]1CN(c2c(F)cn3c(=O)c(C(=O)O)cc(C4CC4)c3c2C)C[C@H]1C` (stereo in doubt; 3v), for which the ED50 in experiment [9] was 5 mg/kg; in experiment [15] it was 16.1 mg/kg; in experiment [25] it was greater than 50 mg/kg; in [23] it was 6.3 mg/kg; in experiment [12], 2.8 mg/kg; in experiment [24], 13 mg/kg. Besides, the ED50 in [13] was found to be 1.6 mg/kg; in [18] it was 9.1 mg/kg. Further, the MIC in experiment [1] amounted to 1.56 µg/mL (≈ 4.18 µM); in experiment [2], 12.5 µg/mL (≈ 33.5 µM); in [11], 0.2 µg/mL (≈ 0.536 µM); in [3], 0.2 µg/mL (≈ 0.536 µM); in experiment [4], 0.2 µg/mL (≈ 0.536 µM); in experiment [5] it was 0.02 µg/mL (≈ 0.0536 µM). The results for the MIC in experiment [7] and in [8] were 0.39 µg/mL (≈ 1.04 µM) and 1.56 µg/mL (≈ 4.18 µM), respectively.
